Experimental data from ChEMBL document CHEMBL3120083, “Discovery of N-[4-[6-tert-butyl-5-methoxy-8-(6-methoxy-2-oxo-1H-pyridin-3-yl)-3-quinolyl]phenyl]methanesulfonamide (RG7109), a potent inhibitor of the hepatitis C virus NS5B polymerase” (J Med Chem, 2014).
In brackets after ≈: the same amount, converted by molar mass.

What was measured:
[1] = Oral bioavailability in Beagle dog at 3 mg/kg of compound as aqueous suspension; type: ADME, organism-based, Canis lupus familiaris; settings: in vivo
[2] = AUC (0 to infinity) in Beagle dog at 3 mg/kg, po of compound as aqueous suspension; type: ADME, organism-based, Canis lupus familiaris; set-up: time infinity, dose 3 mg/kg, route oral; settings: plasma
[3] = Drug uptake in Beagle dog at 3 mg/kg, po of compound as aqueous suspension measured at 8 hrs; type: ADME, organism-based, Canis lupus familiaris; set-up: dose 3 mg/kg, route oral; settings: in vivo, read-out: Drug uptake
[4] = Cmax in Beagle dog at 3 mg/kg, po of compound as aqueous suspension; type: ADME, organism-based, Canis lupus familiaris; set-up: dose 3 mg/kg, route oral; settings: in vivo
[5] = Half life in Beagle dog at 1 mg/kg, iv; type: ADME, organism-based, Canis lupus familiaris; set-up: dose 1 mg/kg, route intravenous; settings: in vivo
Method in brief: (§1)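 Single intravenous bolus via tail vein or jugular cannula of dual-cannulated animals, vehicle 2% dimethyl acetamide/20% PEG400/23.4% HPBCD. EDTA blood typically taken at 0.08, 0.25, 0.5, 1, 2, 4, 6, 8 and 24 h from the remaining cannulas. Plasma drug measured by LC/MS/MS following acetonitrile protein precipitation.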

[6] = Volume of distribution at steady state in Beagle dog at 1 mg/kg, iv; type: ADME, organism-based, Canis lupus familiaris; set-up: dose 1 mg/kg, route intravenous; settings: in vivo, read-out: Vdss; method in brief: as §1
[7] = Clearance in Beagle dog at 1 mg/kg, iv; type: ADME, organism-based, Canis lupus familiaris; set-up: dose 1 mg/kg, route intravenous; settings: in vivo; method in brief: as §1
[8] = Oral bioavailability in Wistar/Han rat at 30 mg/kg of compound as aqueous suspension; type: ADME, organism-based; settings: in vivo
[9] = AUC (0 to infinity) in Wistar/Han rat at 30 mg/kg, po of compound as aqueous suspension; type: ADME, organism-based; set-up: time infinity, dose 30 mg/kg, route oral; settings: plasma
[10] = Drug uptake in Wistar/Han rat at 30 mg/kg, po of compound as aqueous suspension measured at 8 hrs; type: ADME, organism-based; set-up: dose 30 mg/kg, route oral; settings: in vivo, read-out: Drug uptake
[11] = Cmax in Wistar/Han rat at 30 mg/kg, po of compound as aqueous suspension; type: ADME, organism-based; set-up: dose 30 mg/kg, route oral; settings: in vivo
[12] = Half life in Wistar/Han rat at 3 mg/kg, iv; type: ADME, organism-based; set-up: dose 3 mg/kg, route intravenous; settings: in vivo; method in brief: as §1
[13] = Volume of distribution at steady state in Wistar/Han rat at 3 mg/kg, iv; type: ADME, organism-based; set-up: dose 3 mg/kg, route intravenous; settings: in vivo, read-out: Vdss; method in brief: as §1
[14] = Clearance in Wistar/Han rat at 3 mg/kg, iv; type: ADME, organism-based; set-up: dose 3 mg/kg, route intravenous; settings: in vivo; method in brief: as §1
Hepatitis C virus [15] = experiment: Antiviral activity against Hepatitis C virus genotype 1b clinical isolate RO-10 expressing NS5B assessed as inhibition of viral replication after 4 days by luciferase reporter gene assay; type: functional, organism-based, Hepacivirus hominis; settings: genotype 1b clinical isolate RO-10, 96 h
Hepatitis C virus [16] = experiment: Antiviral activity against Hepatitis C virus genotype 1b clinical isolate RO-8 expressing NS5B assessed as inhibition of viral replication after 4 days by luciferase reporter gene assay; type: functional, organism-based, Hepacivirus hominis; settings: genotype 1b clinical isolate RO-8, 96 h
Hepatitis C virus [17] = experiment: Antiviral activity against Hepatitis C virus genotype 1b clinical isolate RO-7 expressing NS5B assessed as inhibition of viral replication after 4 days by luciferase reporter gene assay; type: functional, organism-based, Hepacivirus hominis; settings: genotype 1b clinical isolate RO-7, 96 h
Hepatitis C virus [18] = experiment: Antiviral activity against Hepatitis C virus genotype 1b clinical isolate RO-4 expressing NS5B assessed as inhibition of viral replication after 4 days by luciferase reporter gene assay; type: functional, organism-based, Hepacivirus hominis; settings: genotype 1b clinical isolate RO-4, 96 h
Hepatitis C virus [19] = experiment: Antiviral activity against Hepatitis C virus genotype 1b clinical isolate RO-3 expressing NS5B assessed as inhibition of viral replication after 4 days by luciferase reporter gene assay; type: functional, organism-based, Hepacivirus hominis; settings: genotype 1b clinical isolate RO-3, 96 h
Hepatitis C virus [20] = experiment: Antiviral activity against Hepatitis C virus genotype 1b clinical isolate RO-2 expressing NS5B assessed as inhibition of viral replication after 4 days by luciferase reporter gene assay; type: functional, organism-based, Hepacivirus hominis; settings: genotype 1b clinical isolate RO-2, 96 h
Hepatitis C virus [21] = experiment: Antiviral activity against Hepatitis C virus genotype 1b clinical isolate RO-1 expressing NS5B assessed as inhibition of viral replication after 4 days by luciferase reporter gene assay; type: functional, organism-based, Hepacivirus hominis; settings: genotype 1b clinical isolate RO-1, 96 h
Hepatitis C virus [22] = experiment: Antiviral activity against Hepatitis C virus genotype 1b Con1 expressing NS5B assessed as inhibition of viral replication after 4 days by luciferase reporter gene assay; type: functional, organism-based, Hepacivirus hominis; settings: isolate Con1, 96 h
Hepatitis C virus [23] = experiment: Antiviral activity against Hepatitis C virus genotype 1a clinical isolate RO-41 expressing NS5B assessed as inhibition of viral replication after 4 days by luciferase reporter gene assay; type: functional, organism-based, Hepacivirus hominis; settings: genotype 1a clinical isolate RO-41, 96 h
Hepatitis C virus [24] = experiment: Antiviral activity against Hepatitis C virus genotype 1a clinical isolate RO-38 expressing NS5B assessed as inhibition of viral replication after 4 days by luciferase reporter gene assay; type: functional, organism-based, Hepacivirus hominis; settings: genotype 1a clinical isolate RO-38, 96 h
Hepatitis C virus [25] = experiment: Antiviral activity against Hepatitis C virus genotype 1a clinical isolate RO-35 expressing NS5B assessed as inhibition of viral replication after 4 days by luciferase reporter gene assay; type: functional, organism-based, Hepacivirus hominis; settings: genotype 1a clinical isolate RO-35, 96 h
Hepatitis C virus [26] = experiment: Antiviral activity against Hepatitis C virus genotype 1a clinical isolate RO-34 expressing NS5B assessed as inhibition of viral replication after 4 days by luciferase reporter gene assay; type: functional, organism-based, Hepacivirus hominis; settings: genotype 1a clinical isolate RO-34, 96 h
Hepatitis C virus [27] = experiment: Antiviral activity against Hepatitis C virus genotype 1a clinical isolate RO-33 expressing NS5B assessed as inhibition of viral replication after 4 days by luciferase reporter gene assay; type: functional, organism-based, Hepacivirus hominis; settings: genotype 1a clinical isolate RO-33, 96 h
Hepatitis C virus [28] = experiment: Antiviral activity against Hepatitis C virus genotype 1a clinical isolate RO-28 expressing NS5B assessed as inhibition of viral replication after 4 days by luciferase reporter gene assay; type: functional, organism-based, Hepacivirus hominis; settings: genotype 1a clinical isolate RO-28, 96 h
Hepatitis C virus [29] = experiment: Antiviral activity against Hepatitis C virus genotype 1a clinical isolate RO-24 expressing NS5B assessed as inhibition of viral replication after 4 days by luciferase reporter gene assay; type: functional, organism-based, Hepacivirus hominis; settings: genotype 1a clinical isolate RO-24, 96 h
Hepatitis C virus [30] = experiment: Antiviral activity against Hepatitis C virus genotype 1a clinical isolate RO-18 expressing NS5B assessed as inhibition of viral replication after 4 days by luciferase reporter gene assay; type: functional, organism-based, Hepacivirus hominis; settings: genotype 1a clinical isolate RO-18, 96 h
Hepatitis C virus [31] = experiment: Antiviral activity against Hepatitis C virus genotype 1a H77 expressing NS5B assessed as inhibition of viral replication after 4 days by luciferase reporter gene assay; type: functional, organism-based, Hepacivirus hominis; settings: genotype 1a H77, 96 h
Hepatitis C virus [32] = experiment: Ratio of EC50 for Hepatitis C virus genotype 1b Con1 in presence of human serum to EC50 for Hepatitis C virus genotype 1b Con1; type: functional, Hepacivirus hominis, isolate Con1
Hepatitis C virus [33] = experiment: Ratio of EC50 for Hepatitis C virus genotype 1a H77 in presence of human serum to EC50 for Hepatitis C virus genotype 1a H77; type: functional, Hepacivirus hominis
Hepatitis C virus [34] = experiment: Antiviral activity against Hepatitis C virus genotype 1b Con1 infected in human 2209-23 cells after 72 hrs by luciferase reporter gene assay in presence of 40% human serum; type: functional, organism-based, Hepacivirus hominis; settings: isolate Con1, 2209-23, 72 h
Hepatitis C virus [35] = experiment: Antiviral activity against Hepatitis C virus genotype 1a H77 infected in human 2209-23 cells after 72 hrs by luciferase reporter gene assay in presence of 40% human serum; type: functional, organism-based, Hepacivirus hominis; settings: genotype 1a H77, 2209-23, 72 h
[36] = Ratio of EC50 for Hepatitis C virus genotype 1a H77 to EC50 for Hepatitis C virus genotype 1b Con1; type: functional
[37] = Thermodynamic solubility of the compound; type: physicochemical; settings: read-out: Therm_solubility
Hepatitis C virus [38] = experiment: Antiviral activity against Hepatitis C virus genotype 1b Con1 infected in human 2209-23 cells after 72 hrs by luciferase reporter gene assay; type: functional, organism-based, Hepacivirus hominis; settings: isolate Con1, 2209-23, 72 h
Method in brief: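 Stable GT-1b Con1 subgenomic replicon cell line expressing a renilla luciferase reporter, used as the readout of inhibition. EC50 from luciferase signal, n 2.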

Hepatitis C virus [39] = experiment: Antiviral activity against Hepatitis C virus genotype 1a H77 infected in human 2209-23 cells after 72 hrs by luciferase reporter gene assay; type: functional, organism-based, Hepacivirus hominis; settings: genotype 1a H77, 2209-23, 72 h
Hepatitis C virus [40] = experiment: Antiviral activity against Hepatitis C virus genotype 1b clinical isolate RO-9 expressing NS5B assessed as inhibition of viral replication after 4 days by luciferase reporter gene assay; type: functional, organism-based, Hepacivirus hominis; settings: genotype 1b clinical isolate RO-9, 96 h

`COc1ccc(-c2cc(C(C)(C)C)c(OC)c3cc(N4CC[C@H](CNS(C)(=O)=O)C4)cnc23)c(=O)[nH]1` gave a bioavailability [1] of 36%, an AUC(0-inf) [2] of 4200 ng·h/mL and a concentration at 8 h [3] of 210 ng/mL. It also gave a Cmax [4] of 360 ng/mL, a half-life [5] of 5.1 h and a Vd [6] of 1.5 L/kg. For the same compound, the clearance [7] was 4.4 mL/min/kg, the bioavailability [8] was 100% and the AUC(0-inf) [9] was 37000 ng·h/mL. The concentration at 8 h [10] was 1790 ng/mL, the Cmax [11] was 3800 ng/mL and the half-life [12] was 5.6 h. The Vd [13] was 2.3 L/kg, the clearance [14] was 13.8 mL/min/kg and the EC50 (Hepatitis C virus [15]) was 1.67 nM. It also gave an EC50 (Hepatitis C virus [16]) of 0.33 nM, an EC50 (Hepatitis C virus [17]) of 3.05 nM and an EC50 (Hepatitis C virus [18]) of 0.8 nM. For the same compound, the EC50 (Hepatitis C virus [19]) was 6.1 nM, the EC50 (Hepatitis C virus [20]) was 4 nM and the EC50 (Hepatitis C virus [21]) was 0.3 nM. For the same compound, the EC50 (Hepatitis C virus [22]) was 1.2 nM, the EC50 (Hepatitis C virus [23]) was 0.27 nM and the EC50 (Hepatitis C virus [24]) was 9.5 nM. For the same compound, the EC50 (Hepatitis C virus [25]) was 0.5 nM, the EC50 (Hepatitis C virus [26]) was 0.4 nM and the EC50 (Hepatitis C virus [27]) was 0.7 nM. The EC50 (Hepatitis C virus [28]) was 0.2 nM, the EC50 (Hepatitis C virus [29]) was 2.5 nM and the EC50 (Hepatitis C virus [30]) was 0.5 nM. The EC50 (Hepatitis C virus [31]) was 0.65 nM, the “Ratio EC50” value (Hepatitis C virus [32]) was 0.6 and the “Ratio EC50” value (Hepatitis C virus [33]) was 0.6. It also gave an EC50 (Hepatitis C virus [34]) of 7.5 nM, an EC90 (Hepatitis C virus [34]) of 44 nM and an EC50 (Hepatitis C virus [35]) of 10 nM. For the same compound, the EC90 (Hepatitis C virus [35]) was 61 nM, the “Ratio EC50” value [36] was 1.4 and the solubility thermodynamic [37] was 39 µg/mL (≈ 75.8 µM). It also gave an EC50 (Hepatitis C virus [38]) of 12 nM, an EC50 (Hepatitis C virus [39]) of 17 nM and an EC50 (Hepatitis C virus [40]) of 3.5 nM.
